Measured values from different studies.
Compare with care: the assays were run in different laboratories.
Target: Homeodomain-interacting protein kinase 4 (HIPK4, Homo sapiens, UniProt Q8NE63)
Residues used in one study (Q8NE63 1-616): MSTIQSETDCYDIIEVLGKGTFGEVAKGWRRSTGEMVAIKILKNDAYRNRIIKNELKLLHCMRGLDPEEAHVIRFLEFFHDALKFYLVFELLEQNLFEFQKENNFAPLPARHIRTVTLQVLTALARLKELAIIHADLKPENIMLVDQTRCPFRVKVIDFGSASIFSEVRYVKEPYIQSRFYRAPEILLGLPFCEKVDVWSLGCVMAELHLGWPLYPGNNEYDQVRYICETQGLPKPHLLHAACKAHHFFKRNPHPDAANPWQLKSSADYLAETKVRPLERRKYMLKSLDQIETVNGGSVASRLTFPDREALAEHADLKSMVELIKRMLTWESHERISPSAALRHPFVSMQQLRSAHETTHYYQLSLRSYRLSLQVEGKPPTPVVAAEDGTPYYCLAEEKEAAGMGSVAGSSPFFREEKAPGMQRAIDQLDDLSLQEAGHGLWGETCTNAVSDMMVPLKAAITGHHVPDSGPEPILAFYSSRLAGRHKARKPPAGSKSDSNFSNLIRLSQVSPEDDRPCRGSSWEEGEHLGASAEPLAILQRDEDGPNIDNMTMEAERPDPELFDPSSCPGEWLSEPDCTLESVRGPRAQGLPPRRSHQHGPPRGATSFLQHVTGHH

SMILES	test	setting	quantity	value
CCC(=O)N[C@@H]1CC[C@H](C(=O)N(C)c2ccc(-c3nc4ccccc4o3)cc2)C1	cell-free assay, competition with immobilised ligand	1 µM	remaining binding	100%
CNC(=O)c1cc2c(Oc3ccc(NC(=O)C4(C(=O)Nc5ccc(F)cc5)CC4)cc3)ccnc2cc1OC	enzyme activity, inhibitor, radiometric	1 µM	inhibition	102%
N#CC1(c2ccccn2)CCN(Cc2cc(C(=O)N3CCCC3)c(=O)n3ccccc23)CC1	cell-free assay, competition with immobilised ligand	1 µM	remaining binding	67%
COc1cc2ncnc(Nc3ccc(Oc4ccccc4)c(C)c3C)c2cc1OC	enzyme activity, inhibitor	1 µM	inhibition	-2%
COc1cccc(CCNc2nc3cc(C(=O)O)ccc3c3cnccc23)c1	enzyme activity, inhibitor, radiometric	1 µM	remaining activity	-8%
COc1cc2c(N3CCN(C(=O)Nc4ccc(OC(C)C)cc4)CC3)ncnc2cc1OCCCN1CCCCC1	cell-free assay	0.5 µM	remaining signal	99.5%
O=C(O)c1ccc2c(c1)nc(NCCc1cccc(F)c1)c1ncncc12	enzyme activity, inhibitor, radiometric	1 µM	remaining activity	10%
CCCOc1ccc([C@@H]2[C@@H](C(=O)O)[C@H](c3ccc4c(c3)OCO4)CN2CC(=O)Nc2c(CC)cccc2CC)cc1	cell-free assay, competition with immobilised ligand	1 µM	remaining binding	65%
O=C1Nc2ccc(Cl)cc2C1=Cc1cc(Cl)c(O)c(Cl)c1	cell-free assay	0.5 µM	remaining signal	88.4%
O=C(Nc1cnn(-c2csc(C(=O)NC3COC3)c2)c1)Nc1c(F)cccc1Cl	enzyme activity, inhibitor	5 µM	remaining activity	111%
O=C(O)c1ccc2c(c1)nc(NCc1ccccc1)c1ccncc12	enzyme activity, inhibitor, radiometric	1 µM	remaining activity	33%
CC/C(=N\NC(=O)NCc1cccc(O)c1)c1ccc(O)c(C)c1O	enzyme activity, inhibitor	0.1 µM	inhibition	1.5%
CS(=O)(=O)c1cc(C2(NC(=O)c3cncc4c3cnn4-c3ccc(F)cc3)CC2)ccn1	cell-free assay, competition with immobilised ligand	1 µM	remaining binding	100%
N#Cc1cccc(Nc2nc3cc(C(=O)O)ccc3c3cnccc23)c1	enzyme activity, inhibitor, radiometric	1 µM	remaining activity	29%
Cc1ccc(NC(=O)c2ccc(CN3CCN(C)CC3)cc2)cc1Nc1nc(-c2cccnc2)cs1	cell-free assay	0.5 µM	remaining signal	101%
O=C(O)c1ccc2c(c1)nc(Nc1ccc(F)c(Cl)c1)c1ncncc12	enzyme activity, inhibitor, radiometric	1 µM	remaining activity	6%
CS(=O)(=O)N1CCCC(NC(=O)[C@H](CCC2CCCCC2)NC(=O)c2ccc(CNC(=O)c3cnc4ccccn34)cc2)C1 (some centres unmarked)	cell-free assay, competition with immobilised ligand	0.1 µM	remaining binding	88%
CCCS(=O)(=O)Nc1ccc(F)c(C(=O)c2c[nH]c3ncc(-c4ccc(Cl)cc4)cc23)c1F	enzyme activity, inhibitor	1 µM	inhibition	< 10%
COc1cccc(Nc2nc3cc(C(=O)O)ccc3c3cnccc23)c1	enzyme activity, inhibitor, radiometric	1 µM	remaining activity	-14%
CC(=O)c1c(NS(C)(=O)=O)c2cc(-c3ccc(Cl)cc3)c(-c3ccc(Cl)cc3Cl)nc2n(C)c1=O	cell-free assay, competition with immobilised ligand	1 µM	remaining binding	93%
